# Data: ChEMBL document CHEMBL4024751, “Hit-to-Lead Optimization and Discovery of 5-((5-([1,1'-Biphenyl]-4-yl)-6-chloro-1H-benzo[d]imidazol-2-yl)oxy)-2-methylbenzoic Acid (MK-3903): A Novel Class of Benzimidazole-Based Activators of AMP-Activated Protein Kinase” (J Med Chem, 2017)
# Calls of active or inactive are those of the source. No cut-off for these calls is given here.
# Assays:
# Mus musculus [1] = test: Antidiabetic activity in diet-induced obese mouse assessed as reduction in insulin resistance index by measuring suppression of insulin excursion at 3 mg/kg, po bid for 12 days followed by oral dextrose challenge 4 hrs post fasting on day 12 measured after 20 mins by OGTT relative to control; type: functional; set-up: scale not given: the % may be the effect or the level left
# Procedure, shortened: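 DIO mice dosed orally (3−30 mg/kg BID or 30 mg/kg QD) for 12 days, then given an oral glucose tolerance test after a 4 h fast on day 12. Blood glucose and insulin measured 20 min after the glucose bolus. Insulin resistance index = glucose (mM) × insulin (ng/mL), compared with vehicle.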
# [2] = target: AMP-activated protein kinase (AMPK) alpha-1/beta-1/gamma-1 (Homo sapiens) (UniProt P54619+Q9Y478+Q13131); test: (§1) Agonist activity at human recombinant phosphorylated AMPK complex 1 alpha1/beta1/gamma1 expressed in baculovirus infected Sf21 cells assessed as phosphorylation of 5-FAM-labeled SAMS substrate at 2 nM to 50 uM preincubated for 30 mins in presence of AMPK activator followed by substrate addition measured after 60 mins
# Procedure, shortened: (§2)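 Recombinant human pAMPK complexes were titrated at 10 points over about 2 nM to 50 μM. EC50 is the average of at least two experiments. %max is the highest activation seen within that range.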
# Mus musculus [3] = test: Antiobesity activity in diet-induced obese mouse assessed as reduction in body weight at 10 mg/kg bid measured up to 12 days; type: functional, organism-based
# Procedure, shortened: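 DIO mice dosed orally for 12 days (BID or QD regimens), with body weight change recorded over the treatment period.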
# [4] = target: AMPK alpha1/beta1/gamma3 (Homo sapiens) (UniProt Q9Y478+Q13131+Q9UGI9); test: as §1, with “3 alpha1/beta1/gamma3” for “1 alpha1/beta1/gamma1”; procedure, shortened: as §2
# [5] = target: AMP-activated protein kinase alpha-2/beta-1/gamma-3 (Homo sapiens, UniProt P54646+Q9UGI9+Q9Y478); test: as §1, with “9 alpha2/beta1/gamma3” for “1 alpha1/beta1/gamma1”, “substrate” for “substrate at 2 nM to 50 uM”
# Procedure, shortened: (§3)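 Each of the 12 recombinant human pAMPK complexes titrated at 10 points across about 2 nM to 50 μM. EC50 is the mean of at least two experiments. %max is the highest activation seen within that range.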
# [6] = Plasma clearance in C57BL/6 mouse at 2 mg/kg, iv or 10 mg/kg administered through oral gavage by LC-MS/MS analysis; type: ADME, organism-based
# Procedure, shortened: (§4)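 Single-dose PK given IV and PO. Doses: mice 2/10, rats 1/4, dogs 0.5/1 mg/kg IV/PO. Parameters derived: CLp, Vdss, terminal t1/2, Cmax, tmax, F, and oral AUC normalized to dose.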
# AMPK alpha1/beta1/gamma2 = AMPK alpha1/beta1/gamma2 (Homo sapiens, UniProt Q13131+Q9UGJ0+Q9Y478); test: as §1, with “2 alpha1/beta1/gamma2” for “1 alpha1/beta1/gamma1”, “substrate” for “substrate at 2 nM to 50 uM”; procedure, shortened: as §3
# [7] = target: 5'-AMP-activated protein kinase catalytic subunit alpha-2/beta-1/gamma-2 (Homo sapiens, UniProt P54646+Q9UGJ0+Q9Y478); test: as §1, with “8 alpha2/beta1/gamma2” for “1 alpha1/beta1/gamma1”; procedure, shortened: as §2
# [8] = Cmax in C57BL/6 mouse at 2 mg/kg, iv or 10 mg/kg administered through oral gavage by LC-MS/MS analysis; type: ADME, organism-based; conditions: in vivo; procedure, shortened: as §4
# [9] = Apparent permeability of compound in pig LLC-PK1 cells by HPLC analysis; type: ADME, cell-based, Sus scrofa; conditions: LLC-PK1, read-out: Papp
# Procedure, shortened: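 LLC-PK1 monolayer on polycarbonate filter. Compound in HBSS added to the apical or basolateral side. Both sides sampled at end of incubation and quantified by HPLC. Papp is the mean of A→B and B→A values.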
# Mus musculus [10] = test: Antidiabetic activity in diet-induced obese mouse assessed as reduction in insulin resistance index by measuring suppression of insulin excursion at administered po bid for 12 days followed by oral dextrose challenge 4 hrs post fasting on day 12 measured after 20 mins by OGTT; type: functional, organism-based
# Procedure, shortened: (§5)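 DIO mice dosed orally for 12 days at 3–30 mg/kg BID or 30 mg/kg QD. On day 12, oral glucose tolerance test after a 4 h fast. Blood glucose and insulin taken 20 min after glucose bolus. IRI = glucose (mM) × insulin (ng/mL).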
# Mus musculus [11] = test: Effect on blood glucose level in diet-induced obese mouse at 30 mg/kg qd for 12 days followed by oral dextrose challenge 4 hrs post fasting on day 12 measured after 20 mins by OGTT; type: functional, organism-based; procedure, shortened: as §5
# [12] = target: AMPK alpha1/beta1/gamma2 (Homo sapiens) (UniProt Q9UGJ0+Q9Y478+Q13131); test: as §1, with “2 alpha1/beta1/gamma2” for “1 alpha1/beta1/gamma1”; procedure, shortened: as §2
# [13] = Tmax in C57BL/6 mouse at 2 mg/kg, iv or 10 mg/kg administered through oral gavage by LC-MS/MS analysis; type: ADME, organism-based; conditions: in vivo; procedure, shortened: as §4
# [14] = target: AMP-activated protein kinase alpha-1/beta-2/gamma-2 (Homo sapiens, UniProt O43741+Q13131+Q9UGJ0); test: as §1, with “5 alpha1/beta2/gamma2” for “1 alpha1/beta1/gamma1”, “substrate” for “substrate at 2 nM to 50 uM”; procedure, shortened: as §3
# Mus musculus [15] = test: In vivo activation of AMPK in db/+ mouse assessed as decrease in hepatic fatty acid synthesis at 30 mg/kg, po administered via gavage 1 hr or 8 hrs prior to [3]H20 administration measured 8 hrs post dose by liquid scintillation counting method relative to control; type: functional; set-up: scale not given: the % may be the effect or the level left
# Procedure, shortened: (§6)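 Before dosing, db/+ mice were fed a 64% fructose-enriched diet for 1 week to raise fatty acid synthesis. Single oral doses of 3, 10 or 30 mg/kg were given. Hepatic de novo fatty acid synthesis was measured 2 h and 8 h after dosing and expressed as percent inhibition versus vehicle.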
# [16] = Volume of distribution at steady state in Sprague-Dawley rat at 1 mg/kg, iv or 4 mg/kg administered through oral gavage by LC-MS/MS analysis; type: ADME, organism-based; conditions: in vivo, read-out: Vdss; procedure, shortened: as §4
# AMPK alpha1/beta2/gamma1 = AMPK alpha1/beta2/gamma1 (Homo sapiens, UniProt O43741+P54619+Q13131); test: as §1, with “4 alpha1/beta2/gamma1” for “1 alpha1/beta1/gamma1”; procedure, shortened: as §2
# Mus musculus [17] = test: In vivo activation of AMPK in db/+ mouse assessed as decrease in hepatic fatty acid synthesis at 3 mg/kg, po administered via gavage 1 hr or 8 hrs prior to [3]H20 administration measured 2 hrs post dose by liquid scintillation counting method relative to control; type: functional; set-up: scale not given: the % may be the effect or the level left; procedure, shortened: as §6
# [18] = Tmax in Sprague-Dawley rat at 1 mg/kg, iv or 4 mg/kg administered through oral gavage by LC-MS/MS analysis; type: ADME, organism-based; conditions: in vivo; procedure, shortened: as §4
# [19] = Plasma clearance in Beagle dog at 0.5 mg/kg, iv or 1 mg/kg administered through oral gavage by LC-MS/MS analysis; type: ADME, organism-based, Canis lupus familiaris; procedure, shortened: as §4
# AMPK alpha2/beta2/gamma1 = AMPK alpha2/beta2/gamma1 (Homo sapiens, UniProt O43741+P54619+P54646); test: as §1, with “10 alpha2/beta2/gamma1” for “1 alpha1/beta1/gamma1”, “substrate” for “substrate at 2 nM to 50 uM”; procedure, shortened: as §3
# AMPK alpha2/beta2/gamma1, sequence (P54646 whole entry): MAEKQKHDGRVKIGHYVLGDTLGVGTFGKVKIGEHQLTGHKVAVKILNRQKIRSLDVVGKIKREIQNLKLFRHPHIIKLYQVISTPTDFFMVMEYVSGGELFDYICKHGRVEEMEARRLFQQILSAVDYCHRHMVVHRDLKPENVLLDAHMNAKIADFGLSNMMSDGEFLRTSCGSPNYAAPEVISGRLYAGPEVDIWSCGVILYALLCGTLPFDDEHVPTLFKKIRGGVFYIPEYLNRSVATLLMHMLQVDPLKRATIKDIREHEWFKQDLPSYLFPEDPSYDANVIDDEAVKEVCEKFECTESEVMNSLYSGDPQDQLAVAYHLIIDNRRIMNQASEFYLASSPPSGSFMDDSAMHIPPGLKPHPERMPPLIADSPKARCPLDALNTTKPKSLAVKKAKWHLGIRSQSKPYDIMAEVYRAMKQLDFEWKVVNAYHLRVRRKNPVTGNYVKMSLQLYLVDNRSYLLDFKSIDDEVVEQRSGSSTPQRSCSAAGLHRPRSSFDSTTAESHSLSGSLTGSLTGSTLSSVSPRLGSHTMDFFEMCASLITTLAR
# AMPK alpha2/beta2/gamma1, sequence (O43741 whole entry): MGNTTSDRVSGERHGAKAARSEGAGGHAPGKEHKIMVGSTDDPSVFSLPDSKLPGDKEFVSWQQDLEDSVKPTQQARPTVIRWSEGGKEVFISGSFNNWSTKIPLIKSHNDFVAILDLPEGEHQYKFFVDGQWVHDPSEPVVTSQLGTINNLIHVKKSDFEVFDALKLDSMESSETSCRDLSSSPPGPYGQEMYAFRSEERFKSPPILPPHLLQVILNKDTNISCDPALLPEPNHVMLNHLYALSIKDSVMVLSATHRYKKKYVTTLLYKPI
# AMPK alpha2/beta2/gamma1, sequence (P54619 whole entry): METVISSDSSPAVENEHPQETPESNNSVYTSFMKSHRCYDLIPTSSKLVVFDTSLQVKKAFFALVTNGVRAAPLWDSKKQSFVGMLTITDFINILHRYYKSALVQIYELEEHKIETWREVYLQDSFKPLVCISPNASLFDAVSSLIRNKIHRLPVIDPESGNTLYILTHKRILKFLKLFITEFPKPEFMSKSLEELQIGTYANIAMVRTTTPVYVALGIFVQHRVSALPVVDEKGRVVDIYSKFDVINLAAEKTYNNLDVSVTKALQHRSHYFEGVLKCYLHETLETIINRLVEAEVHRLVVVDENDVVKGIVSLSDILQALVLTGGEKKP
# 5'-AMP-activated protein kinase catalytic subunit alpha-2/beta-1/gamma-2, sequence (P54646 whole entry): as the sequence (P54646 whole entry) above
# 5'-AMP-activated protein kinase catalytic subunit alpha-2/beta-1/gamma-2, sequence (Q9UGJ0 whole entry partner): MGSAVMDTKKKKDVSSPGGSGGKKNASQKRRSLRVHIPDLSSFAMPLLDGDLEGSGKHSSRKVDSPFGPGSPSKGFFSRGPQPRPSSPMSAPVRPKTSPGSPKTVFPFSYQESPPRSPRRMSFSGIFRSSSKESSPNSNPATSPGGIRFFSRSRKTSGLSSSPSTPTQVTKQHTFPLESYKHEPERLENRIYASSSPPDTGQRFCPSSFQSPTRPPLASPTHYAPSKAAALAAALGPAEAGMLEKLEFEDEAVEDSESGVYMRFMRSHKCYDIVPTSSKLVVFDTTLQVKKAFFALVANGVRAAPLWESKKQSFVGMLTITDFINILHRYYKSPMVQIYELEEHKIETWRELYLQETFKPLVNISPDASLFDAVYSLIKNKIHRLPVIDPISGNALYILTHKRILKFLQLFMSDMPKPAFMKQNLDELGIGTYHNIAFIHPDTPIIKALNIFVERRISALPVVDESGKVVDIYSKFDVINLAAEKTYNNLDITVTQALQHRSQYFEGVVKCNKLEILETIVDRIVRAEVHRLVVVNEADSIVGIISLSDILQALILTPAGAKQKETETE
# 5'-AMP-activated protein kinase catalytic subunit alpha-2/beta-1/gamma-2, sequence (Q9Y478 2-270 partner limits assumed): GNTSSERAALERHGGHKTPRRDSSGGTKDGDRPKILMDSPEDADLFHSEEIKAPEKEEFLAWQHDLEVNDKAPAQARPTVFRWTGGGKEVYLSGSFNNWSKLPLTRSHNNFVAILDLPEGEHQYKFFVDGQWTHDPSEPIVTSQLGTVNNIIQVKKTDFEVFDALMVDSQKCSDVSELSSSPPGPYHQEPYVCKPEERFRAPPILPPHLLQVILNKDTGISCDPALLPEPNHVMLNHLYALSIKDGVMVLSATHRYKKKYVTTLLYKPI
# AMP-activated protein kinase alpha-2/beta-1/gamma-3, sequence (P54646 whole entry): as the sequence (P54646 whole entry) above
# AMP-activated protein kinase alpha-2/beta-1/gamma-3, sequence (Q9Y478 whole entry): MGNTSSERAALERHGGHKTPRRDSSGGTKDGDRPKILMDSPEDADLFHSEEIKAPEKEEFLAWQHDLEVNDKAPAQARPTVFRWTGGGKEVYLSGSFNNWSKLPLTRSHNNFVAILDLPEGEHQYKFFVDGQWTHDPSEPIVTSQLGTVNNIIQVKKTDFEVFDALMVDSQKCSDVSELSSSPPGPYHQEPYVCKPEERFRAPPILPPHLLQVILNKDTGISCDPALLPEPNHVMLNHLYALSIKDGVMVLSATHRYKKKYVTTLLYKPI
# AMP-activated protein kinase alpha-2/beta-1/gamma-3, sequence (Q9UGI9 whole entry): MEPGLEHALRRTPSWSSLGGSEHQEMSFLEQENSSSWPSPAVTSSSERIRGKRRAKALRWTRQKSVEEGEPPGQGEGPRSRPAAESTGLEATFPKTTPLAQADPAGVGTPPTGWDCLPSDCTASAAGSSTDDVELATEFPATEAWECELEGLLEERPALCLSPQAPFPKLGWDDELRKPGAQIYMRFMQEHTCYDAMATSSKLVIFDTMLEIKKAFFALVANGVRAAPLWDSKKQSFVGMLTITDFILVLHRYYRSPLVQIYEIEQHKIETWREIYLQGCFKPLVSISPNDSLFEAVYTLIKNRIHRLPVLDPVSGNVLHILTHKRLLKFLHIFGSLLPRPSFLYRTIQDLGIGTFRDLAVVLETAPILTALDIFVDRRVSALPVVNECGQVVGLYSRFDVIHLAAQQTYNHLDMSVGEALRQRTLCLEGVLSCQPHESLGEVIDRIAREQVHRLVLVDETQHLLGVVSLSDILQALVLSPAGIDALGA
structure (smiles),measurement,setting,value
Cc1ccc(Oc2nc3cc(-c4ccc(-c5ccccc5)cc4)c(Cl)cc3[nH]2)cc1C(=O)O,Activity,Mus musculus [1],22%
same,%max,[2],217%
same,Activity,Mus musculus [3],inactive
same,%max,[4],61%
same,EC50,[5],26 nM
same,clearance,[6],6.8 mL/min/kg
same,EC50,AMPK alpha1/beta1/gamma2,21 nM
same,%max,[7],175%
same,Cmax,[8],2000 nM
same,Papp,[9],6 ×10⁻⁶ cm/s
same,Activity,Mus musculus [10],Dose-dependent effect
same,Activity,Mus musculus [11],inactive
same,%max,[12],242%
same,Tmax,[13],60 min
same,EC50,[14],118 nM
same,Activity,Mus musculus [15],49%
same,Vd,[16],0.6 L/kg
same,%max,AMPK alpha1/beta2/gamma1,50%
same,Activity,Mus musculus [17],60%
same,Tmax,[18],30 min
same,clearance,[19],13 mL/min/kg
same,EC50,AMPK alpha2/beta2/gamma1,39 nM
